The values below come from ChEMBL document CHEMBL2439956, “Synthesis and biological evaluation of novel formyl-pyrazoles bearing coumarin moiety as potent antimicrobial and antioxidant agents” (2013).

In brackets after ≈: the same amount, converted by molar mass. Activity calls are given as the source filed them. The calls are words filed in the database; no cut-off is given here.

The subject of experiment [1] is Candida albicans. Kind of experiment: Antifungal activity against Candida albicans by broth dilution technique. The class given is functional. An outline of the steps: (§1)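 Broth dilution technique; each MIC (µg/mL) is the mean of three determinations run in triplicate against the bacterial and fungal strains.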
The test system of experiment [2] is Aspergillus flavus. Briefly: Antifungal activity against Aspergillus flavus by broth dilution technique. The class given is functional. Put shortly:
as §1

A further experiment deals with Aspergillus niger. Briefly: Antifungal activity against Aspergillus niger by broth dilution technique. It counts as functional. Put shortly:
as §1

Another experiment has as its system Cryptococcus neoformans. Kind of experiment: Antifungal activity against Cryptococcus neoformans by broth dilution technique. The class given is functional. An outline of the steps:
as §1
For orientation: In broth dilution the organism is exposed to a series of concentrations in liquid medium.

A further experiment has as its system Pseudomonas aeruginosa. Briefly: Antibacterial activity against Pseudomonas aeruginosa by broth dilution technique. The class given is functional. Put shortly:
as §1

For experiment [3], the system named is Escherichia coli. Kind of experiment: Antibacterial activity against Escherichia coli by broth dilution technique. It counts as functional. An outline of the steps: as §1
The subject of experiment [4] is Streptococcus pyogenes. Kind of experiment: Antibacterial activity against Streptococcus pyogenes by broth dilution technique. The class given is functional. An outline of the steps:
as §1

The subject of a further experiment is Staphylococcus aureus. Briefly: Antibacterial activity against Staphylococcus aureus by broth dilution technique. The class given is functional. Put shortly:
as §1

Experiment [5] has as its system Radical scavenging activity. Briefly: Antioxidant activity assessed as DPPH radical scavenging activity at 50 ug/ml relative to butylated hydroxytoluene. The class given is functional. Put shortly: (§2)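 DPPH radical scavenging assay with BHT as standard antioxidant. Samples were tested at five concentrations (10, 20, 30, 40 and 50 µg/mL) in triplicate, alongside a control at 0 µg/mL. Read-out is % radical scavenging, reported as mean ± SD.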
(In general: DPPH is a stable violet radical that fades when it is reduced.)

For experiment [6], the system named is Radical scavenging activity. Kind of experiment: Antioxidant activity assessed as DPPH radical scavenging activity at 40 ug/ml relative to butylated hydroxytoluene. The class given is functional. An outline of the steps: as §2
Experiment [7] concerns Radical scavenging activity. Kind of experiment: Antioxidant activity assessed as DPPH radical scavenging activity at 30 ug/ml relative to butylated hydroxytoluene. The class given is functional. An outline of the steps: as §2
In experiment [8] the test system is Radical scavenging activity. Kind of experiment: Antioxidant activity assessed as DPPH radical scavenging activity at 20 ug/ml relative to butylated hydroxytoluene. It counts as functional. Put shortly: as §2
In experiment [9] the test system is Radical scavenging activity. Briefly: Antioxidant activity assessed as DPPH radical scavenging activity at 10 ug/ml relative to butylated hydroxytoluene. It counts as functional. An outline of the steps: as §2
Experiment [10] concerns Candida albicans. Kind of experiment: Antifungal activity against Candida albicans at 200 ug/ml by broth dilution technique. It counts as functional, organism-based.
For experiment [11], the system named is Aspergillus flavus. Kind of experiment: Antifungal activity against Aspergillus flavus at 200 ug/ml by broth dilution technique. It counts as functional, organism-based.
Experiment [12] has as its system Escherichia coli. Kind of experiment: Antibacterial activity against Escherichia coli at 200 ug/ml by broth dilution technique. The class given is functional, organism-based.
Experiment [13] deals with Streptococcus pyogenes. Briefly: Antibacterial activity against Streptococcus pyogenes at 200 ug/ml by broth dilution technique. It counts as functional, organism-based.

For `C/C(=N/Nc1ccc(Cl)cc1)c1c(O)ccc2c(C)cc(=O)oc12`, the MIC (in general, the lowest concentration that inhibits growth of the organism) with Candida albicans [1] came to 30 µg/mL (≈ 87.5 µM); in the experiment on Aspergillus flavus [2], 50 µg/mL (≈ 146 µM); with Aspergillus niger it was 60 µg/mL (≈ 175 µM); in the experiment with Cryptococcus neoformans, 25 µg/mL (≈ 72.9 µM); in the experiment with Pseudomonas aeruginosa, 25 µg/mL (≈ 72.9 µM); in the experiment with Escherichia coli [3] it was 50 µg/mL (≈ 146 µM). Besides, the minimal inhibitory concentration (MIC) was 50 µg/mL (≈ 146 µM) against Streptococcus pyogenes [4] and 20 µg/mL (≈ 58.3 µM) in the experiment on Staphylococcus aureus.
For the molecule `COc1ccccc1-n1cc(C=O)c(-c2c(O)ccc3c(C)cc(=O)oc23)n1`, the Activity in experiment [5] is 17.4%; in [6] it was 15.6%; in experiment [7] it was 13.3%; in [8], 12%; in [9], 11.1%. Further, the MIC is 50 µg/mL (≈ 133 µM) with Candida albicans [1]; 25 µg/mL (≈ 66.4 µM) in the experiment on Aspergillus flavus [2]; 50 µg/mL (≈ 133 µM) against Aspergillus niger; 25 µg/mL (≈ 66.4 µM) against Cryptococcus neoformans; 25 µg/mL (≈ 66.4 µM) with Pseudomonas aeruginosa; 75 µg/mL (≈ 199 µM) in the experiment with Escherichia coli [3]. For the same molecule, the results for the minimal inhibitory concentration (MIC) in the experiment on Streptococcus pyogenes [4] and against Staphylococcus aureus were 50 µg/mL (≈ 133 µM) and 30 µg/mL (≈ 79.7 µM), respectively.
Regarding `Cc1cc(=O)oc2c(-c3nn(-c4ccc([N+](=O)[O-])cc4[N+](=O)[O-])cc3C=O)c(O)ccc12`, the Activity in [5] is 56%; in [6], 51.1%; in experiment [7], 47.1%; in experiment [8] it was 41.9%; in experiment [9], 34.7%. Also, the MIC entry in the experiment on Candida albicans [1], in the experiment on Aspergillus flavus [2], in the experiment with Aspergillus niger and in the experiment with Cryptococcus neoformans was “inactive” throughout. Also, the minimal inhibitory concentration (MIC) was determined as 20 µg/mL (≈ 45.8 µM) with Pseudomonas aeruginosa, 40 µg/mL (≈ 91.7 µM) with Escherichia coli [3], 75 µg/mL (≈ 172 µM) with Streptococcus pyogenes [4] and 40 µg/mL (≈ 91.7 µM) against Staphylococcus aureus.
Turning to `C/C(=N/Nc1ccccc1C)c1c(O)ccc2c(C)cc(=O)oc12`, the outcome with Candida albicans [10] and in the experiment with Aspergillus flavus [11] was inactive. For the same molecule, the minimal inhibitory concentration (MIC) with Aspergillus niger is 75 µg/mL (≈ 233 µM); in the experiment with Cryptococcus neoformans, 40 µg/mL (≈ 124 µM); with Pseudomonas aeruginosa, 100 µg/mL (≈ 310 µM); against Escherichia coli [3], 75 µg/mL (≈ 233 µM); against Streptococcus pyogenes [4], 50 µg/mL (≈ 155 µM); against Staphylococcus aureus it was 40 µg/mL (≈ 124 µM).
Take `Cc1cc(=O)oc2c(-c3nn(-c4ccccc4)cc3C=O)c(O)ccc12`: the Activity in [5] was 57.8%; in [6], 50.1%; in experiment [7] it was 46.4%; in [8] it was 42.1%; in experiment [9], 39.4%. Moreover, the outcome in the experiment with Candida albicans [10] and with Aspergillus flavus [11] was inactive. In addition, the MIC in the experiment on Aspergillus niger is 100 µg/mL (≈ 289 µM); in the experiment with Cryptococcus neoformans it was 50 µg/mL (≈ 144 µM); against Pseudomonas aeruginosa it was 50 µg/mL (≈ 144 µM); against Escherichia coli [3], 30 µg/mL (≈ 86.6 µM). In addition, the MIC entry in the experiment with Streptococcus pyogenes [4] and with Staphylococcus aureus was “inactive” each time.
Take `Cc1cc(=O)oc2c(-c3nn(-c4ccc(Cl)cc4)cc3C=O)c(O)ccc12`: the Activity in experiment [5] is 69.3%; in [6], 63.9%; in experiment [7] it was 58.1%; in [8], 53.3%; in [9] it was 48.9%. Besides, the minimum inhibitory concentration (MIC) in the experiment with Candida albicans [1] worked out at 25 µg/mL (≈ 65.7 µM); with Aspergillus flavus [2], 60 µg/mL (≈ 158 µM); against Aspergillus niger, 40 µg/mL (≈ 105 µM); with Cryptococcus neoformans, 15 µg/mL (≈ 39.4 µM); in the experiment with Pseudomonas aeruginosa, 15 µg/mL (≈ 39.4 µM); in the experiment on Escherichia coli [3] it was 30 µg/mL (≈ 78.8 µM). In addition, the results for the MIC in the experiment with Streptococcus pyogenes [4] and in the experiment with Staphylococcus aureus were 35 µg/mL (≈ 91.9 µM) and 15 µg/mL (≈ 39.4 µM), respectively.
Consider `COc1ccccc1N/N=C(/C)c1c(O)ccc2c(C)cc(=O)oc12`, for which the MIC came out at 30 µg/mL (≈ 88.7 µM) with Candida albicans [1]; 40 µg/mL (≈ 118 µM) with Aspergillus flavus [2]; 50 µg/mL (≈ 148 µM) in the experiment on Aspergillus niger; 40 µg/mL (≈ 118 µM) against Cryptococcus neoformans; 50 µg/mL (≈ 148 µM) with Escherichia coli [3]; 60 µg/mL (≈ 177 µM) against Streptococcus pyogenes [4]. Further, the minimal inhibitory concentration (MIC) in the experiment with Staphylococcus aureus turned out to be 30 µg/mL (≈ 88.7 µM). In the experiment on Pseudomonas aeruginosa, the MIC result was “inactive”.
With `C/C(=N/Nc1ccc([N+](=O)[O-])cc1[N+](=O)[O-])c1c(O)ccc2c(C)cc(=O)oc12`, the MIC result in the experiment with Candida albicans [1], with Aspergillus flavus [2], in the experiment with Aspergillus niger, with Cryptococcus neoformans, with Pseudomonas aeruginosa and in the experiment with Escherichia coli [3] was “inactive” throughout. In addition, the minimum inhibitory concentration (MIC) in the experiment on Streptococcus pyogenes [4] came to 75 µg/mL (≈ 188 µM); with Staphylococcus aureus, 50 µg/mL (≈ 126 µM).
In the case of `C/C(=N/Nc1ccccc1)c1c(O)ccc2c(C)cc(=O)oc12`, the result in the experiment with Escherichia coli [12] and in the experiment on Streptococcus pyogenes [13] was inactive. For the same molecule, the minimal inhibitory concentration (MIC) came out at 50 µg/mL (≈ 162 µM) against Candida albicans [1]; 75 µg/mL (≈ 243 µM) against Aspergillus flavus [2]; 75 µg/mL (≈ 243 µM) against Aspergillus niger; 50 µg/mL (≈ 162 µM) in the experiment with Cryptococcus neoformans; 25 µg/mL (≈ 81.1 µM) against Pseudomonas aeruginosa; 40 µg/mL (≈ 130 µM) in the experiment on Staphylococcus aureus. Also, the MIC result in the experiment on Escherichia coli [3] and in the experiment on Streptococcus pyogenes [4] was “inactive” throughout.
On to `C[C@@H]1[C@H](O)[C@@H](C)/C=C/C=C/C=C/C=C/C=C/C=C/C=C/[C@H](O[C@@H]2O[C@H](C)[C@@H](O)[C@H](N)[C@@H]2O)C[C@@H]2O[C@](O)(C[C@@H](O)C[C@@H](O)[C@H](O)CC[C@@H](O)C[C@@H](O)CC(=O)O[C@H]1C)C[C@H](O)[C@H]2C(=O)O` [AMPHOTERICIN B], for which the MIC was 25 µg/mL (≈ 27.1 µM) against Candida albicans [1], 50 µg/mL (≈ 54.1 µM) against Aspergillus flavus [2], 50 µg/mL (≈ 54.1 µM) with Aspergillus niger and 25 µg/mL (≈ 27.1 µM) with Cryptococcus neoformans.
`O=C(O)c1cn(C2CC2)c2cc(N3CCNCC3)c(F)cc2c1=O` [CIPROFLOXACIN]: the MIC with Escherichia coli [3] stood at 25 µg/mL (≈ 75.4 µM); against Streptococcus pyogenes [4] it was 50 µg/mL (≈ 151 µM).
`Cc1ccccc1-n1cc(C=O)c(-c2c(O)ccc3c(C)cc(=O)oc23)n1`: the Activity in experiment [5] stood at 17.1%; in experiment [6] it was 15.1%; in experiment [7], 14.1%; in [8], 13.8%; in experiment [9], 12.8%. Besides, the result in the experiment on Candida albicans [10] and in the experiment with Aspergillus flavus [11] was inactive. For the same molecule, the MIC in the experiment with Aspergillus niger was 60 µg/mL (≈ 166 µM); with Cryptococcus neoformans, 30 µg/mL (≈ 83.2 µM); against Pseudomonas aeruginosa, 50 µg/mL (≈ 139 µM); with Escherichia coli [3], 40 µg/mL (≈ 111 µM); in the experiment on Streptococcus pyogenes [4] it was 50 µg/mL (≈ 139 µM); against Staphylococcus aureus, 30 µg/mL (≈ 83.2 µM).
